Assay outcomes from PubChem BioAssay.
Hits are enriched below; roughly 2.4% of the tested compounds scored in any of these assays.
BB579 growth dn: growth inhibitors of yeast BB579 in restrictive medium, primary screen, yeast lifespan-shortening project, S. cerevisiae; inhibition, % at 10 µM; OD615, 48 h; 140,000 tested, 0.51% active;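 active = inhibition above a set limit, 3 SD over the mean compound inhibition, cut at about 44% in these data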
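controls = amphotericin B 10 µg/mL, positive | assay system = DeaD yeast strain BB579 | schedule = 48 h compound exposure at 30 °C after 4 h preincubation | detection = OD615 turbidity measurement | medium = restrictive CSMM-D medium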
Arbovirus inh: antivirals against arbovirus infection, primary screen, cell-based, full library, 10K replicate subset. arbovirus infection cell-based antiviral screen. inhibition, % at 10 µM. 200,000 tested, 0.37% active. AID 1251, 2008; in the data active = inhibition above about 30%
Yeast life ext: compounds extending yeast replicative lifespan, primary screen, S. cerevisiae, OD615. S. cerevisiae growth with nicotinamide; deaD strain in restrictive glucose medium. inhibition of the nicotinamide effect, % at 10 µM. AID 775, 2007. 130,000 tested, 0.68% active;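 active = inhibition above a set limit, placed 3 SD over the median of all compounds, cut at about 26% in these data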;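 also: 0% = nicotinamide-treated wells and 100% = cells grown without nicotinamide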
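Buffer or medium: CSMM-D glucose medium, restrictive; test system: modified budding yeast, DeaD strain; compound: single dose 10 µM compound, 0.25% DMSO; schedule: culture preincubation 4 h, compound exposure 48 h, both 30 °C; detection: optical density (absorbance) at 615 nm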
Rad51 HR inh: human RAD51 strand exchange inhibitors, primary screen, biochemical, fluorescence | DNA repair protein RAD51 homolog 1 (Homo sapiens), Q06609 | inhibition, % at 10 µM | hRad51 DNA strand exchange, fluorescence dequenching | 200,000 tested, 0.085% active;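 active = inhibition above 40% at the single screening dose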;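 also: 0% = DMSO control wells and 100% = blanks with heterologous ssDNA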
Target sequence (Q06609 whole entry, looked up): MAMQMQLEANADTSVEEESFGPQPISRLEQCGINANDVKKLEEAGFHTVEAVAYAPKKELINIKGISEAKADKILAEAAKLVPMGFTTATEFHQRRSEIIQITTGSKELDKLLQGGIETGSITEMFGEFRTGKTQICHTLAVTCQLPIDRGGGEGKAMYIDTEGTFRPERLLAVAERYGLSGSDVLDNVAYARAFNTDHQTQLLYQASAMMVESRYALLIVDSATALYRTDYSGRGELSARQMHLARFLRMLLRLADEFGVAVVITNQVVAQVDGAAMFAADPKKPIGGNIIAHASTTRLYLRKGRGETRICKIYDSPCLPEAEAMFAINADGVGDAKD
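Test system – preformed human Rad51 ssDNA filaments · Reagent – Donor/quencher-labelled 47-bp dsDNA substrate · Incubation – 37 °C 15-min filament assembly, 30-min compound preincubation, 15-min exchange · Signal – FRET fluorescence dequenching, excitation 485 nm, emission 520 nm · Read-out – percent inhibition from fluorescence, normalised to plate control and blank means · Benchmarks – plate control and blank wells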
Measles CPE: compounds protecting cells from measles virus cytopathic effect, primary screen, measles RdRp inhibitor project, single point, MLSMR library, absorbance | Measles virus-infected cells, CPE protection | protection (pct of control), % at 4 µM | 140,000 tested, 1.5% active; in the data active = protection mostly above about 24%, no sharp cut-off; inactive = mostly below about 26%
HMGR II inh: inhibitors of E. faecalis class II HMGR, primary screen, biochemical, Enterococcus faecalis; purified E. faecalis HMGR, NADPH absorbance 340 nm kinetic; AID 1066, 2008; 190,000 tested, 0.41% active; inhibition, % at 10 µM; HMG-CoA reductase (Enterococcus faecalis, mvaE);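 active = inhibition above a set limit, the median over all tested compounds plus 3 SD, cut at about 9.5% in these data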;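 also: enzyme runs in reverse so mevalonate oxidation gives rising NADPH absorbance; 0% = complete reaction with DMSO and 100% = background rate lacking mevalonate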
Active calls of the source: *; nt = no result given.

SMILES | BB579 growth dn | Arbovirus inh | Yeast life ext | Rad51 HR inh | Measles CPE | HMGR II inh
COc1ccc(NC(=O)CSc2nc3c(c(=O)n2-c2ccccc2OC)SCC3)cc1 | -9.1 | 1.4 | -7.6 | -6.5 | 21.1 | -9.7
COc1ccc(C(=O)Oc2c(C)occc2=O)cc1OC | -47.4 | 9.6 | 2.5 | 5.3 | 48.4* | 2.3
CN(C)c1cccc2c1c(NC(=O)c1ccc(Cl)cc1)nn2C | nt | nt | nt | 3.6 | nt | nt
CCOC(=O)c1ccc(CNC(=O)CSc2nnnn2-c2ccc(Cl)cc2)o1 | -29.2 | 2.1 | -14.2 | nt | 42.6* | 2.3
Cc1cc(NC(=O)CSc2nc3sc4c(c3c(=O)n2C)CCCC4)no1 | -54.8 | 5.5 | -2.9 | nt | 33.1* | -0.2
CCOc1ccc(C(=O)Nc2cc(NC(=O)c3ccc(OCC)c(Cl)c3)cc(C(=O)O)c2)cc1Cl | nt | 87.9* | nt | 9.0 | nt | -1.6
O=C(C[n+]1cnn(CC(=O)c2ccc(Cl)cc2Cl)c1)c1ccc([N+](=O)[O-])cc1 | -5.0 | -37.2 | -1.6 | 4.1 | 11.7 | -4.5
O=C(/C=N\O)NCCCNCc1ccccc1 | -37.6 | -1.0 | 50.4* | 4.4 | 0.6 | -3.0
COc1cccc(NC(=O)c2oc3ccccc3c2NC(C)=O)c1 | -34.8 | -0.9 | -20.3 | 112.3* | 4.6 | -3.7
CCCCCCCC[n+]1cccc(C(=O)N(CC)CC)c1 | -24.4 | 4.9 | 2.6 | -3.6 | 4.0 | -8.7
COc1ccc(C2C=C(c3ccc(Br)s3)Nc3ncnn32)cc1OC (configuration not stated) | -43.4 | 90.0* | -9.2 | -453.0 | 7.1 | -1.7
O=C1C(=O)N(CCN2CCOCC2)C(c2ccccn2)/C1=C(/O)c1ccccc1 (configuration not stated) | -24.9 | -2.0 | 26.0* | 2.4 | 7.8 | 3.4
C=CCn1c(SCC(=O)c2cccs2)nc2sc(C)c(C)c2c1=O | -42.1 | 21.1 | nt | 0.6 | 8.3 | -9.2
C=CS(=O)(=O)c1ccc(Oc2ccc(S(=O)(=O)C=C)cc2)cc1 | -46.1 | -3.7 | 60.8* | nt | 0.3 | -4.9
C[n+]1ccn(CC(=O)c2ccc(Cl)cc2)c1 | -50.7 | 4.6 | 5.9 | 6.3 | 38.8* | 4.3
Cn1c(=S)n(CCC(=O)O)c2ccccc21 | nt | 16.4 | nt | 11.4 | nt | 5.4
O=C(CN1C(=O)c2ccccc2C1=O)Nc1sc2c(c1C(=O)NCc1ccco1)CCCC2 | -3.2 | 12.8 | -14.2 | 3.0 | 61.7* | -2.3
CC(C)c1ccc(/C=C2\SC(N3CCCC3)=NC2=O)cc1 | -58.8 | -2.5 | 33.7* | 10.2 | 2.3 | -6.5
Oc1ccc(C=Nc2ccccc2-c2nc3ccccc3[nH]2)c(O)c1 | -28.6 | -0.4 | -5.4 | -2.6 | 8.8 | 0.2
CCOC(=O)c1ccc(NC(=S)NC2CCCC2)cc1 | -5.9 | 0.3 | -5.2 | -0.2 | 44.0* | 0.9
CCOc1ccc(NS(=O)(=O)c2cnc(Cl)c(Cl)c2)cc1 | -65.8 | -3.1 | 1.5 | 17.3 | 8.5 | 2.0
Cn1c(CN2CCCC2)nc2cc(NS(=O)(=O)c3ccccc3)ccc21 | -37.4 | -1.8 | -2.3 | -0.4 | -0.2 | -5.5
CC1CCN(c2ccc(N3C(=O)C4CCCCC4C3=O)cc2[N+](=O)[O-])CC1 (configuration not stated) | -38.6 | -1.3 | 3.1 | 3.0 | 48.5* | -6.0
S=C(Nc1ccccc1)Nc1cc(Cl)ccc1Oc1ccccc1 | -14.0 | 0.1 | -6.4 | 4.0 | 32.9* | -2.1
COC(=O)c1c(-c2cc(C)ccc2C)csc1NC(=O)C1CC=CCC1C(=O)O (configuration not stated) | nt | 29.2 | nt | 5.2 | nt | -0.9
SMILES | BB579 growth dn | Arbovirus inh | Yeast life ext | Rad51 HR inh | Measles CPE | HMGR II inh
O=C(CCCCn1c(=O)[nH]c2ccccc2c1=O)N1CCN(c2cccc(C(F)(F)F)c2)CC1 | -22.4 | -19.8 | -20.3 | -6.8 | 10.0 | -2.3
S=C(NCCc1ccccc1)Nc1ccc(Br)cn1 | nt | 0.9 | nt | -0.8 | nt | 2.2
Cc1cnn(C(=O)c2cc(-c3ccccc3)nc3ccccc23)c1 | -13.5 | 4.9 | -19.8 | -10.5 | 7.3 | 0.4
CNC(=S)NC1CC2CCCC(C1)N2Cc1ccco1 (configuration not stated) | -37.4 | 0.1 | 68.4* | 2.2 | 26.8 | 2.4
CC1CC(C)(C)CC2(C1)NC(=O)N(CC(=O)NC1CCCc3ccccc31)C2=O (configuration not stated) | -23.6 | 1.7 | 2.0 | nt | 1.7 | -4.9
O=C(COC(=O)c1cccc(S(=O)(=O)N2CCc3ccccc32)c1)Nc1ccc(Cl)cn1 | -31.6 | -1.1 | -0.7 | -9.9 | 35.4* | -5.2
COc1ccc(S(=O)(=O)n2nc(-c3cc(OC)c(OC)c(OC)c3)cc2N)cc1OC | -7.5 | -12.1 | -5.0 | -0.7 | 29.2 | -4.3
COc1ccc(Cn2c(-c3ccccc3)nc3c(c(=O)c4ccccc4n3C)c2=O)cc1 | -4.8 | 1.0 | 3.6 | -17.5 | 8.0 | -1.6
Cc1cc(N2CCN(c3ccccc3Cl)CC2)n2cc(-c3ccccc3)nc2n1 | -37.0 | 4.3 | 2.4 | 8.2 | 30.2* | -0.8
Cc1ccc2[nH]c3c(c2c1)CCC3=O | -13.7 | -0.2 | -20.0 | -12.8 | 5.1 | -1.5
COc1ccc(CC(=O)Nc2nc(-c3cccnc3)cs2)cc1 | -26.7 | -0.9 | -0.1 | -4.8 | 34.8* | -0.4
O=C1NC(=O)/C(=C/C(=O)N2CCOCC2)S1 | nt | -3.7 | nt | 1.0 | nt | 13.5*
CC1(C)C(c2ccccc2)=NC(c2ccc(Br)cc2)N1O (configuration not stated) | nt | -5.7 | nt | 7.5 | nt | -1.7
COC(=O)COc1ccc(S(=O)(=O)NCCC2=CCCCC2)cc1 | 1.8 | 13.7 | -9.3 | 7.9 | 27.4 | -8.3
CCCN(CCC)CC(C)(C)NS(=O)(=O)c1ccc(Cl)cc1 | nt | nt | nt | -14.8 | nt | nt
Cc1ccc(C)c(S(=O)(=O)N2CCN(C(C)C(=O)Nc3ccccc3-c3ccccc3)CC2)c1 (configuration not stated) | -32.8 | 31.5* | -2.9 | 1.2 | 8.4 | -1.0
COc1ccc(CCNC(=O)Cn2c([N+](=O)[O-])cnc2C)cc1OC | nt | -2.2 | nt | -1.5 | nt | -2.9
CN(N)c1nc(-c2ccccc2)nnc1C(F)(F)F | -11.6 | -1.9 | -7.9 | -8.1 | 6.6 | -1.3
COc1cc(C(F)(F)F)c(C(=O)NCc2cccc(Cl)c2)cn1 | nt | nt | nt | 4.1 | nt | nt
Cc1cccc(OC(=O)n2c(=S)oc3cc(Cl)ccc32)c1 | -10.2 | 6.7 | 63.6* | 2.5 | 9.2 | -6.4
O=C(CS(=O)(=O)Cc1ccccc1)NCc1ccco1 | nt | 12.9 | nt | 4.5 | nt | 9.8*
CCOC(=O)N1C=CC(C)=C[C@@H]2[C@@H](N3C(=O)c4ccccc4C3=O)C(=O)N21 | -12.1 | 3.6 | 6.9 | 6.0 | 21.4 | 2.6
O=C(NN1C(=O)c2ccccc2NC1c1ccccc1OCc1ccccc1)c1ccncc1 (configuration not stated) | -40.6 | -11.4 | 29.1* | -5.3 | 0.7 | -2.5
COc1cc2c(C(=O)O)c(C)n(CC(C)C)c2c2ccccc12 | -19.3 | 53.6* | -7.3 | nt | 6.4 | -3.0
